Data published in ChEMBL document CHEMBL1153738 (J Nat Prod, 2009).
≈ marks a conversion by molar mass, not a printed value.

Columns and labels:
[1] = molecular target: T1, Endothelin-1 receptor (Homo sapiens) (UniProt P25101); experiment: Displacement of [3H]BQ-123 from human ETA receptor in human SK-N-MC cells at 100 ug/ml after 60 mins by scintillation counting; assay type: cell-based
T1 sequence (whole entry): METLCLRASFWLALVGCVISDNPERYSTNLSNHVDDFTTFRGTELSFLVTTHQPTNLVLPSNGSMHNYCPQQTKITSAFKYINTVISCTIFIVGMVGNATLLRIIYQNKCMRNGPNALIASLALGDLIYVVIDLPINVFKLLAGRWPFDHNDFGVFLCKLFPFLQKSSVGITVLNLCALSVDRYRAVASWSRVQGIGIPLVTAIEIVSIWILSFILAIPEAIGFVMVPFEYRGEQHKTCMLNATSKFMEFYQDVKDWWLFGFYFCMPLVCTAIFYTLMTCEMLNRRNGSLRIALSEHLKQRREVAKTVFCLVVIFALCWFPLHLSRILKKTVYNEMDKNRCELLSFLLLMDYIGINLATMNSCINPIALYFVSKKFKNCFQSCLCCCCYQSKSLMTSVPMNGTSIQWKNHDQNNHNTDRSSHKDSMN
In short: (§1)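 Confluent human neuroblastoma SK-N-MC cells, which naturally express ETA, were PBS-washed and held 15 min at room temperature in DMEM with 0.1% BSA. […] Preincubation and incubation were 30 min each at 37 °C. Cells were then put on ice, washed, lysed in 1 M NaOH for 30 min and counted by scintillation. Results are % of specific binding.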

[2] = molecular target: T1, Endothelin-1 receptor (Homo sapiens); experiment: Displacement of [3H]BQ-123 from human ETA receptor in human SK-N-MC cells at 10 ug/ml after 60 mins by scintillation counting; assay type: cell-based; in short: as §1
[3] = molecular target: T2, Neuropeptide Y receptor type 1 (Homo sapiens) (UniProt P25929); experiment: Displacement of [3H]NPY from neuropeptide Y1 receptor in human SK-N-MC cells at 100 ug/ml after 60 mins by scintillation counting; assay type: cell-based
T2 sequence (whole entry): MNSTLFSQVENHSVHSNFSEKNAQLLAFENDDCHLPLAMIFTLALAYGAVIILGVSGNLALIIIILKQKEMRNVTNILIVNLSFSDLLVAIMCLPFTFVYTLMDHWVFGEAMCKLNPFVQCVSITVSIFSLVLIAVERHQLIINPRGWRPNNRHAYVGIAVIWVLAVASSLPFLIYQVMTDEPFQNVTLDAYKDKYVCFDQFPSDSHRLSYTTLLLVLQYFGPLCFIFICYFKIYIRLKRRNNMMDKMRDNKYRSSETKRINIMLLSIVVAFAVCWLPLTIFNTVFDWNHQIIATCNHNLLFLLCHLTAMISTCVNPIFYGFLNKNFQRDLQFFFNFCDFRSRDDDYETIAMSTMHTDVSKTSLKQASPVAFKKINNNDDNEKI
In short: (§2)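 SK-N-MC neuroblastoma cells, which natively express Y1, were grown to confluence, PBS-washed and equilibrated 15 min at room temperature in DMEM with 0.5% BSA. […] Steps were 30 min each at 37 °C, followed by ice, PBS wash, 1 M NaOH lysis for 30 min and scintillation counting. Results are % specific binding.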

[4] = molecular target: T2, Neuropeptide Y receptor type 1 (Homo sapiens); experiment: Displacement of [3H]NPY from neuropeptide Y1 receptor in human SK-N-MC cells at 10 ug/ml after 60 mins by scintillation counting; assay type: cell-based; in short: as §2
Plasmodium falciparum [5] = experiment: Antimalarial activity against Plasmodium falciparum D6 after 24 hrs by microtiter plate assay; assay type: functional, organism-based; conditions: D6, 24 h
Plasmodium falciparum [6] = experiment: Antimalarial activity against Plasmodium falciparum W2 after 24 hrs by microtiter plate assay; assay type: functional, organism-based; conditions: W2, 24 h

Row | SMILES | Activity [1] [%] | Activity [2] [%] | Activity [3] [%] | Activity [4] [%] | IC50 (Plasmodium falciparum [5]) [µg/mL] | IC50 (Plasmodium falciparum [6]) [µg/mL]
1 | O=C1C2=C(C3=NCCc4c[nH]c1c43)C1(C=C(Br)C(O)C(Br)=C1)CCN2 (stereo unspecified) | 100 | 100 | 29 | 82 | – | –
2 | CC/C=C/C(CC)CCC[C@@]1(CC)C[C@H](CC)[C@H](CC(=O)O)OO1 (stereo partly specified) | 68 | 100 | 56 | 100 | – | –
3 | N=C(NCCCCCCNC(=N)NC(=N)Nc1ccc(Cl)cc1)NC(=N)Nc1ccc(Cl)cc1 | 79 | 100 | 81 | 100 | – | –
4 | CC(C)C[C@H]1NC(=O)[C@@H](Cc2ccccc2)NC(=O)[C@@H](CC(C)C)NC(=O)[C@H](NC(=O)[C@@H](Cc2ccccc2)NC(=O)C(C)C)[C@H](C)OC(=O)[C@H](CO)NC(=O)[C@@H]([C@H](C)O)NC1=O | 96 | 99 | 18 | 100 | – | –
5 | CN(C)CCc1c[nH]c2ccc(Br)cc12 | 89 | 97 | 76 | 100 | – | –
6 | Nc1nc([C@H]2[C@H](CNC(=O)c3cc(Br)c[nH]3)[C@@H](CNC(=O)c3cc(Br)c[nH]3)[C@@H]2c2c[nH]c(N)n2)c[nH]1 | 80 | 100 | 12 | 95 | – | –
7 | O=C1C[C@H]2S[C@H]3C[C@]2(C=C1Br)C1=C(N3)C(=O)c2[nH]cc3c2C1=NCC3 | 79 | 100 | 40 | 90 | – | –
8 | CC/C=C/C(CC)CCC[C@@]1(CC)C[C@H](CC)[C@H](CC(=O)OC)OO1 (stereo partly specified) | 88 | 100 | 100 | 100 | – | –
9 | CC(=O)OC(C)C(OC(C)=O)C(CCCCCCCCCCCCC1=CC(C)OC1=O)C(=O)O (stereo unspecified) | 79 | 98 | 86 | 100 | – | –
10 | Nc1ncc(C2=CCNC(=O)c3[nH]c(Br)c(Br)c32)[nH]1 | 68 | 78 | 81 | 100 | – | –
11 | CN(C)CCc1c[nH]c2cc(Br)c(Br)cc12 | 62 | 100 | 17 | 100 | – | –
12 | C/C=C1\NC(=O)[C@H](Cc2ccccc2)NC(=O)[C@@H](C(C)C)NC(=O)[C@@H]([C@@H](C)CC)NC(=O)[C@H](NC(=O)[C@H](NC(=O)[C@H](CCCN)NC(=O)[C@H]2CCCN2C(=O)[C@H](NC(=O)[C@@H](NC(=O)[C@@H](NC(=O)[C@H](NC(=O)CCCC(C)(C)O)C(C)C)[C@@H](C)O)C(C)C)C(C)C)[C@@H](C)CC)[C@H](C)OC(=O)[C@H](C(C)C)NC1=O | – | – | – | – | 1.5 (≈ 1 µM) | 1.2 (≈ 0.803 µM)
